ChEMBL document CHEMBL1828620, “Synthesis of novel 6-phenyl-2,4-disubstituted pyrimidine-5-carbonitriles as potential antimicrobial agents” (2011)
Converted amounts (≈) assume the structure as drawn.

Key:
Assay type in all cases: functional
[1] = system: Candida albicans; test: Antifungal activity against Candida albicans IFO 0583 at 200 ug/disc after 48 hrs by agar disc diffusion method; conditions: IFO 0583, 48 h, read-out: DIZ
Outline: (§1)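 Agar disc diffusion: sterile 8 mm filter-paper discs moistened with compound solution in DMSO, placed on agar plates each pre-inoculated with one organism; plates held at 37 °C; growth inhibition zone diameter measured after 24 h (bacteria) or 48 h (C. albicans).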

[2] = system: Micrococcus luteus; test: Antimicrobial activity against Micrococcus luteus IFO 3232 at 200 ug/disc after 24 hrs by agar disc diffusion method; conditions: IFO 3232, 24 h, read-out: DIZ; outline: as §1
[3] = system: Escherichia coli; test: Antimicrobial activity against Escherichia coli IFO 3301 at 200 ug/disc after 24 hrs by agar disc diffusion method; conditions: IFO 3301, 24 h, read-out: DIZ; outline: as §1
[4] = system: Staphylococcus aureus; test: Antimicrobial activity against Staphylococcus aureus IFO 3060 at 200 ug/disc after 24 hrs by agar disc diffusion method; conditions: IFO 3060, 24 h, read-out: DIZ; outline: as §1
[5] = system: Bacillus subtilis; test: Antimicrobial activity against Bacillus subtilis IFO 3007 at 200 ug/disc after 24 hrs by agar disc diffusion method; conditions: IFO 3007, 24 h, read-out: DIZ; outline: as §1
[6] = system: Pseudomonas aeruginosa; test: Antimicrobial activity against Pseudomonas aeruginosa IFO 3448 at 200 ug/disc after 24 hrs by agar disc diffusion method; conditions: IFO 3448, 24 h, read-out: DIZ; outline: as §1
[7] = system: Staphylococcus aureus; test: Antimicrobial activity against Staphylococcus aureus IFO 3060 after 24 hrs by two fold serial dilution method
[8] = system: Pseudomonas aeruginosa; test: Antimicrobial activity against Pseudomonas aeruginosa IFO 3448 at 100 ug/disc after 24 hrs by agar disc diffusion method; outline: as §1
[9] = system: Micrococcus luteus; test: Antimicrobial activity against Micrococcus luteus IFO 3232 after 24 hrs by two fold serial dilution method
[10] = system: Bacillus subtilis; test: Antimicrobial activity against Bacillus subtilis IFO 3007 after 24 hrs by two fold serial dilution method
[11] = system: Pseudomonas aeruginosa; test: Antimicrobial activity against Pseudomonas aeruginosa IFO 3448 after 24 hrs by two fold serial dilution method
[12] = system: Staphylococcus aureus; test: Antimicrobial activity against Staphylococcus aureus IFO 3060 at 100 ug/disc after 24 hrs by agar disc diffusion method; outline: as §1
[13] = system: Escherichia coli; test: Antimicrobial activity against Escherichia coli IFO 3301 at 100 ug/disc after 24 hrs by agar disc diffusion method; outline: as §1
[14] = system: Bacillus subtilis; test: Antimicrobial activity against Bacillus subtilis IFO 3007 at 100 ug/disc after 24 hrs by agar disc diffusion method; outline: as §1
[15] = system: Escherichia coli; test: Antimicrobial activity against Escherichia coli IFO 3301 after 24 hrs by two fold serial dilution method
[16] = system: Micrococcus luteus; test: Antimicrobial activity against Micrococcus luteus IFO 3232 at 100 ug/disc after 24 hrs by agar disc diffusion method; outline: as §1
[17] = system: Candida albicans; test: Antifungal activity against Candida albicans IFO 0583 at 100 ug/disc after 48 hrs by agar disc diffusion method; conditions: IFO 0583, 48 h, read-out: DIZ; outline: as §1

| Molecule | zone of inhibition at 200 µg/disc [1] [mm] | zone of inhibition at 200 µg/disc [2] [mm] | zone of inhibition at 200 µg/disc [3] [mm] | zone of inhibition at 200 µg/disc [4] [mm] | zone of inhibition at 200 µg/disc [5] [mm] | zone of inhibition at 200 µg/disc [6] [mm] | MIC ([7]; IFO 3060, 24 h) [µg/mL] | MIC ([10]; IFO 3007, 24 h) [µg/mL] | further results |
| --- | --- | --- | --- | --- | --- | --- | --- | --- | --- |
| N#Cc1c(Nc2cccc(C(F)(F)F)c2)nc(SCc2ccc(Cl)cc2)nc1-c1ccccc1 | < 10 | 11 | < 10 | 14 | 14 | < 10 | – | – | – |
| N#Cc1c(Nc2ccccc2C(F)(F)F)nc(SCc2ccc(Cl)cc2)nc1-c1ccccc1 | < 10 | 10 | < 10 | 12 | 12 | < 10 | – | – | – |
| N#Cc1c(-c2ccccc2)nc(SCc2ccccc2)[nH]c1=O | < 10 | 16 | < 10 | 16 | 17 | < 10 | – | – | – |
| N#Cc1c(-c2ccccc2)nc(SCOCc2ccccc2)[nH]c1=O | < 10 | 13 | < 10 | 14 | 16 | < 10 | – | – | – |
| GENTAMICIN SULFATE | – | – | – | – | – | – | – | – | MIC [7]: 2 µg/mL; inhibition zone (IZ) [8]: 19 mm; MIC [9]: 2 µg/mL; MIC [10]: 2 µg/mL; MIC [11]: 1 µg/mL; inhibition zone (IZ) [12]: 26 mm; inhibition zone (IZ) [13]: 20 mm; inhibition zone (IZ) [14]: 25 mm; MIC [15]: 0.5 µg/mL; inhibition zone (IZ) [16]: 18 mm |
| N#Cc1c(-c2ccccc2)nc(SCc2ccc([N+](=O)[O-])o2)[nH]c1=O | 11 | 24 | 22 | 33 | 28 | 21 | 0.5 (≈ 1.41 µM) | 1 (≈ 2.82 µM) | MIC ([9]; IFO 3232, 24 h): 1 µg/mL (≈ 2.82 µM); MIC ([11]; IFO 3448, 24 h): 4 µg/mL (≈ 11.3 µM); MIC ([15]; IFO 3301, 24 h): 2 µg/mL (≈ 5.64 µM) |
| Clc1ccccc1C(c1ccccc1)(c1ccccc1)n1ccnc1 [CLOTRIMAZOLE] | – | – | – | – | – | – | – | – | zone of inhibition at 100 µg/disc [17]: 21 mm |
| COCCSc1nc(-c2ccccc2)c(C#N)c(=O)[nH]1 | < 10 | 17 | 12 | 18 | 22 | 10 | 8 (≈ 27.8 µM) | 2 (≈ 6.96 µM) | – |
| Cc1cccc(Sc2nc(SCc3ccc(Cl)cc3)nc(-c3ccccc3)c2C#N)c1 | < 10 | < 10 | < 10 | < 10 | < 10 | < 10 | – | – | – |
| CCOCCSc1nc(-c2ccccc2)c(C#N)c(=O)[nH]1 | < 10 | 17 | 14 | 21 | 24 | 11 | 4 (≈ 13.3 µM) | 4 (≈ 13.3 µM) | – |
| Cc1ccc(Sc2nc(SCc3ccc(Cl)cc3)nc(-c3ccccc3)c2C#N)cc1 | < 10 | 11 | < 10 | 14 | 13 | < 10 | – | – | – |
| N#Cc1c(O)nc(SCc2ccc(Cl)cc2)nc1-c1ccccc1 | < 10 | 19 | 14 | 20 | 19 | 12 | 8 (≈ 22.6 µM) | 8 (≈ 22.6 µM) | MIC ([9]; IFO 3232, 24 h): 8 µg/mL (≈ 22.6 µM) |
| N#Cc1c(Cl)nc(SCc2ccc(Cl)cc2)nc1-c1ccccc1 | 12 | 18 | 16 | 24 | 26 | 14 | – | – | – |
| N#Cc1c(Nc2ccc(F)cc2)nc(SCc2ccc(Cl)cc2)nc1-c1ccccc1 | < 10 | 19 | < 10 | 16 | 18 | < 10 | 2 (≈ 4.47 µM) | 1 (≈ 2.24 µM) | MIC ([9]; IFO 3232, 24 h): 4 µg/mL (≈ 8.95 µM) |
| CCSCCSc1nc(-c2ccccc2)c(C#N)c(=O)[nH]1 | 12 | 12 | 16 | 12 | 16 | 14 | – | – | – |
| N#Cc1c(-c2ccccc2)nc(SCc2ccc(F)cc2)[nH]c1=O | < 10 | 21 | 18 | 22 | 26 | 14 | 4 (≈ 11.9 µM) | 2 (≈ 5.93 µM) | MIC ([9]; IFO 3232, 24 h): 4 µg/mL (≈ 11.9 µM); MIC ([15]; IFO 3301, 24 h): 8 µg/mL (≈ 23.7 µM) |
| CC1(C)S[C@@H]2[C@H](NC(=O)[C@H](N)c3ccccc3)C(=O)N2[C@H]1C(=O)O.O.O.O [AMPICILLIN TRIHYDRATE] | – | – | – | – | – | – | 2 | 0.5 | zone of inhibition at 100 µg/disc ([8]; IFO 3448, 24 h, read-out: DIZ): 17 mm; MIC ([9]; IFO 3232, 24 h): 2 µg/mL; MIC ([11]; IFO 3448, 24 h): 2 µg/mL; zone of inhibition at 100 µg/disc ([12]; IFO 3060, 24 h, read-out: DIZ): 23 mm; zone of inhibition at 100 µg/disc ([13]; IFO 3301, 24 h, read-out: DIZ): 17 mm; zone of inhibition at 100 µg/disc ([14]; IFO 3007, 24 h, read-out: DIZ): 21 mm; zone of inhibition at 100 µg/disc ([16]; IFO 3232, 24 h, read-out: DIZ): 19 mm |
| Cc1ccccc1Sc1nc(SCc2ccc(Cl)cc2)nc(-c2ccccc2)c1C#N | < 10 | < 10 | < 10 | < 10 | < 10 | < 10 | – | – | – |
| CSCCSc1nc(-c2ccccc2)c(C#N)c(=O)[nH]1 | 14 | 15 | 21 | 16 | 18 | 18 | – | 8 (≈ 26.4 µM) | – |
| N#Cc1c(Sc2ccccc2)nc(SCc2ccc(Cl)cc2)nc1-c1ccccc1 | < 10 | 12 | < 10 | 12 | 14 | < 10 | – | – | – |
| N#Cc1c(-c2ccccc2)nc(SCc2ccc([N+](=O)[O-])cc2)[nH]c1=O | < 10 | 13 | 12 | 14 | 17 | < 10 | – | – | – |
| N#Cc1c(Nc2ccc(C(F)(F)F)cc2)nc(SCc2ccc(Cl)cc2)nc1-c1ccccc1 | < 10 | 13 | < 10 | 15 | 17 | < 10 | – | – | – |
